Data reported in ChEMBL document CHEMBL4342521 (J Med Chem, 2020).
Active and inactive are the calls of the source. The rule behind the calls is not given here.

Tests used:
Histone deacetylase 9 = Histone deacetylase 9 (Homo sapiens, UniProt Q9UKV0); assay: Inhibition of recombinant human C-terminal His-tagged HDAC9 (604 to 1066 residues) expressed in baculovirus infected Sf9 cells using Boc-Lys (trifluoroacetyl)-AMC as substrate preincubated for 1 hr followed by substrate addition and measured after 2 hrs by fluorescence based micro plate reader analysis
Outline: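 Recombinant enzyme was preincubated with serially varied inhibitor for 1 h at 30 °C. Boc-Lys(trifluoroacetyl)-AMC was then added to a final 50 μM and incubated 2 h at 30 °C. The reaction was stopped with developer containing trypsin and TSA, and fluorescence (ex 360/em 460 nm) was read 30 min later. Inhibition was taken relative to control wells and fitted to a variable-slope log(inhibitor) curve. Values are the mean of at least three experiments.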

[1] = target: Aminopeptidase N (Sus scrofa) (UniProt P15145); assay: Inhibition of porcine kidney microsomal APN at 10 uM using L-leucine-p-nitroanilide as substrate preincubated for 5 mins followed by substrate addition and measured after 30 mins by microplate reader analysis; format: subcellular; conditions: Sus scrofa domesticus
Outline: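 Porcine kidney microsomal aminopeptidase (CD13) with test agent (final 50 and 10 μM; bestatin 10 μM as reference), 5 min, then L-leucine-p-nitroanilide added. Incubated 30 min at 37 °C; absorbance read at 405 nm.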

OVCAR-3 = assay: Antiproliferative activity against human OVCAR3 cells assessed as reduction in cell viability after 48 hrs by CellTiter-Blue assay; format: functional; conditions: OVCAR-3, 48 h, read-out: LC50 (the source's name)
Outline: (§1)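 Cells grown in RPMI1640 with 10% FBS at 37 °C, 5% CO₂. 5,000–10,000 cells/well were pre-incubated overnight, and a time-zero CellTiter-Blue read was taken. Six 10-fold dilutions (top final 10 μM) were applied for 48 h, followed by 0.125 mg/mL CellTiter-Blue for 2–4 h. Resorufin fluorescence was read at ex 560/em 590 nm. […] Triplicates.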

CAKI-1 = assay: Antiproliferative activity against human Caki1 cells assessed as reduction in cell viability after 48 hrs by CellTiter-Blue assay; format: functional; conditions: CAKI-1, 48 h, read-out: LC50 (the source's name); outline: as §1
RXF 393 = assay: Antiproliferative activity against human RXF393 cells assessed as reduction in cell viability after 48 hrs by CellTiter-Blue assay; format: functional; conditions: RXF 393, 48 h, read-out: LC50 (the source's name); outline: as §1
PC-3 = assay: Antiproliferative activity against human PC3 cells assessed as reduction in cell viability after 48 hrs by CellTiter-Blue assay; format: functional; conditions: PC-3, 48 h, read-out: LC50 (the source's name); outline: as §1
MV4-11 = assay: Antiproliferative activity agaisnt human MV4-11 cells expressing wild type p53/FLT3-ITD mutant assessed as cell death at 10 uM after 48 hrs by CellTiter-blue assay; format: functional, cell-based
SR = assay: […] in human SR cells harboring wild type p53 assessed as pro-caspase 3 cleavage at 50 to 200 nM after 24 hrs by Western blot analysis; format: cell-based
HL-60 = assay: Effect on XIAP protein degradation in p53 null human HL60 cells harboring wild type FLT3 at 50 to 200 nM after 24 hrs by Western blot analysis; format: functional, cell-based
Outline: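 Cells (1,500,000 per well) grown 12 h, then drug-treated as specified. Lysed in RIPA buffer, sonicated, centrifuged, protein normalized by BCA. Run on 4–12% Bis-Tris gels in MES, transferred, probed overnight at 4 °C with primary antibodies at 1/1000. Actin served as reference for LC3-II quantitation.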

Chain of Histone deacetylase 9 (Q9UKV0 whole entry, the tested form may be a part): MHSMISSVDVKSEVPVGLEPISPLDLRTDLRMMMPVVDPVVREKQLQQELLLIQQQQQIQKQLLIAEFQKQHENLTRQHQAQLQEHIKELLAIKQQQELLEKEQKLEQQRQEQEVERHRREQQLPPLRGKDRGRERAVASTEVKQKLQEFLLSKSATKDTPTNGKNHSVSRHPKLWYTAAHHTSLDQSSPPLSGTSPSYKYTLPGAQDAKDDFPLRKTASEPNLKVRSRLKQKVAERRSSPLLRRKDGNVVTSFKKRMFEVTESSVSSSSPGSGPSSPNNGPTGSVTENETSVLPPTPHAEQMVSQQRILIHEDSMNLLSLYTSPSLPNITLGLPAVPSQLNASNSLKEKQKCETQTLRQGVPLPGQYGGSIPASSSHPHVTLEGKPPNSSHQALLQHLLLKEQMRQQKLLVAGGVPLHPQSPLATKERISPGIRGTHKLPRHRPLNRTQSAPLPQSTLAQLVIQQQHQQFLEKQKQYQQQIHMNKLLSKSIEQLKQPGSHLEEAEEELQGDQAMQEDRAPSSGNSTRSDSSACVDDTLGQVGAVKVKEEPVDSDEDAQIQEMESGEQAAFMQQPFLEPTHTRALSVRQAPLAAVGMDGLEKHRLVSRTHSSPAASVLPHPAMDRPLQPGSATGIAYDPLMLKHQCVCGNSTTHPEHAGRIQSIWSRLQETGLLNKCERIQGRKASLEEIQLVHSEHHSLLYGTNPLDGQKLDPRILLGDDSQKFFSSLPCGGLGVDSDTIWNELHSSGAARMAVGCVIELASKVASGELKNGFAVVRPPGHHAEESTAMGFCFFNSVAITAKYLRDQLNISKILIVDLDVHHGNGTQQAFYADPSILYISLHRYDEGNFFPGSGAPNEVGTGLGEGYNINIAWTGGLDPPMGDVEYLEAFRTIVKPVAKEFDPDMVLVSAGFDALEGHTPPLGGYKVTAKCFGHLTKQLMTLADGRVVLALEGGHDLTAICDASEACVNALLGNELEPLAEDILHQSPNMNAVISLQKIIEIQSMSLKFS
Chain of Aminopeptidase N (Sus scrofa) (P15145 whole entry): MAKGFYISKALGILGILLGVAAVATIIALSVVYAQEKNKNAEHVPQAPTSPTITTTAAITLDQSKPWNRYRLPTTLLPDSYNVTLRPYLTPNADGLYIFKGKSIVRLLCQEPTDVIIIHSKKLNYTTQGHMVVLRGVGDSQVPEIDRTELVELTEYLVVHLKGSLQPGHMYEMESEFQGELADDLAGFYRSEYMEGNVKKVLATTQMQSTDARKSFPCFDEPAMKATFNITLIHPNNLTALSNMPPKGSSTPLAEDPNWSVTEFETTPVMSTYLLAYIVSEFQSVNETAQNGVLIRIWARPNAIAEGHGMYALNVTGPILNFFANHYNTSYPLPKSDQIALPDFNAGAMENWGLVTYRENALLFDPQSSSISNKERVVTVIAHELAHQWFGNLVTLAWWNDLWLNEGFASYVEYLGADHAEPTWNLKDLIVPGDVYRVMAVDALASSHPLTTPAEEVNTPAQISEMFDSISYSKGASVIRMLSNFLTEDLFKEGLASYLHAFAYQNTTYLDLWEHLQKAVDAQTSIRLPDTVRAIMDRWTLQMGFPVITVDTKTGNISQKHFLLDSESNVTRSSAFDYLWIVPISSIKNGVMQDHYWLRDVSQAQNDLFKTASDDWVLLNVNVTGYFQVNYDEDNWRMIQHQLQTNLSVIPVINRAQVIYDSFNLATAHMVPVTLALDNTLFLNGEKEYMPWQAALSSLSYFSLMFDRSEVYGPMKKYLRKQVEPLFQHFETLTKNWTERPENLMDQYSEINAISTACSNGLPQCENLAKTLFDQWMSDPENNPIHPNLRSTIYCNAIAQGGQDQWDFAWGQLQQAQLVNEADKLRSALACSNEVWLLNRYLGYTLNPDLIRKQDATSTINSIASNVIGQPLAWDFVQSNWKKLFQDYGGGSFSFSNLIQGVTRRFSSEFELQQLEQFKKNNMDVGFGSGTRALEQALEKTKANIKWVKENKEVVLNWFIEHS

SMILES: CCCNNC(=O)/C=C/c1ccc(CNCCc2c(C)[nH]c3ccccc23)cc1.O=C(O)C(F)(F)F
- IC50 (Histone deacetylase 9): > 10 µM
- inhibition [1]: inactive
- CC50 (OVCAR-3): > 10 µM
- CC50 (CAKI-1): 4.3 µM
- CC50 (RXF 393): 0.666 µM
- CC50 (PC-3): > 10 µM
- Activity (MV4-11): Active
- Activity (SR): Active
- Activity (HL-60): Active
